The RNAGym collection of RNA variant scans (doi:10.1126/science.aae0568)
Variants at the floor of the assay were thinned out.

B1: tRNA (parent)
chain: GUUCCGUUGGCGUAAUGGUAACGCGUCUCCCUCCUAAGGAGAAGACUGCGGGUUCGAGUCCCGUACGGAACG

Variants of: B1
Test: yeast fitness relative to wild type (ratio to wild type); higher = fitter; tRNA-Arg(CCU), competitive growth, 37 C, YPD
Outline: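 Genotype frequency changes were the basis for Darwinian fitness relative to wild type. The frequencies came from 100-nucleotide paired-end sequencing of gene amplicons from the start population and each end population of pooled yeast strains with tRNA-Arg(CCU) gene variants at the native locus. Competition ran in YPD at 37°C for 24 hours in six replicates, genotypes needed ≥ 100 starting reads, and estimates < 0.5 were set to 0.5.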

Point of comparison: GGUUCGUCGGCGUAAUGGUAACGCGUCUCCCUCCUAAGGAGAAGACUGCGGGUUCGAGUCCCGUACGGAACG [U2G C4U U8C], yeast fitness 0.732. Against it:
- GGUACGUUGGCGUAAUGGUAAUGCGUCGCCCUCCUAAGGAGUAGACUGCGGGUUCGAGUCCCGCACGGAACG [U2G C4A C22U U28G A42U U64C] — lower, ≤ 0.5
- GGUACGUCGGCGUAACGGUAACGCGUCUCCCUCCUAAGGAGAAGACUGCGGGUUCGAGUCGCGUACGGAACG [U2G C4A U8C U16C C61G] — lower, ≤ 0.5
- GGUACGUUGGCGUAACGGUAACGCGUCUCCCUCCUAAGGAGAAGACUGCGGGUUCGAGUCGCGUACGCAACG [U2G C4A U16C C61G G68C] — lower, ≤ 0.5
- GGUGCGUUGGCGUAAUGGUACCGCGUCUCCCUCCUAAGGAGAAGACUGCGGGUUCGAGUCCCGUACGGAACG [U2G C4G A21C] — lower, 0.725
- GGUGCGUUGGCGUAAUGGUACCGCGUCUCCCUCCUAAGGAGAAGACUGCGGGUUCGAGUCCCGUACGGCACG [U2G C4G A21C A69C] — lower, ≤ 0.5
- GGUGCGUUGGCGUAAUGGUAACGCGUCUCCAUCCUACGGAGAAGACUGCGGGUUCGAGUCCCGUACGGAACG [U2G C4G C31A A37C] — lower, ≤ 0.5
- GGUGCGUUGGCGUAAUGGUAACGCGUCUCCAUCCUACGGAGAAGACUGCGGGUUCGGGUCCCGUACCGUACG [U2G C4G C31A A37C A57G G67C A69U] — lower, ≤ 0.5
- GGUUCGUUGGCGUAAUGGUAACGCGUCUCCCUCCUAAGGAGAAGACUGCGGGUUCGAGUCCCGUACGGAACG [U2G C4U] — higher, 0.971
- GGUUCGUUGGCGUAAUGGUAACGCGUCUCCCUCCUUAGGAGAAGACUGCGGGUUCGAGUCCCGUACGGAACG [U2G C4U A36U] — lower, 0.587
- GGUUCGUUGGCGUAAUGGUAACGCGUCUCCCUCCUAAGGCGAAGACUGCGGGUUCGAGUCCCGUACGGAACG [U2G C4U A40C] — lower, 0.627
- GGUUCGUUGGCGUAAUGGUAACGCGUCUCCCUCCUAAGGAGGAGACUGCGGGUUCGAGUCCCGUACGGAACG [U2G C4U A42G] — higher, 0.755
- GGUUCGUUGGCGUAAUGGUAACGCGUCUCCCUCCUAAGGAGAAGACUGCGGGUUCGAGUCCCGUGCGGAACG [U2G C4U A65G] — lower, 0.729
- GGUUCGUUGGCGUAAUGGUAAUGCGUUUCCCUCCUACGGAGAAGACUGCGGGUUCGAGUCCCGUACGGAACG [U2G C4U C22U C27U A37C] — lower, ≤ 0.5
- GGUUCGUUGGCGUAAUGGUAACGCGUCUCCCUCCUAAGGAGAAGACUGCGGGUUUGAGUCCCGUACGGAACG [U2G C4U C55U] — lower, 0.679
- GGUUCGUUGGCGUAAUGGUAACGCGUCUCCCUCCUAAGGAGAAGACUGCGGGUUCGAGUACCGUACGGAACG [U2G C4U C60A] — lower, ≤ 0.5
- GGUUCGUUGGCGUAAUGGUAACGCGUCUCCCUCCUAAGGAGAAGACUGCGGGUUCGAGUCAUGUUCGGAACG [U2G C4U C61A C62U A65U] — lower, 0.521
- GGUUCCUUGGCGUAAUGGUAAGGCCUCUCCCACCUAAGGAGAAGACUGCGGAUUCGAGCCAUGUACGGAACG [U2G C4U G6C C22G G25C U32A G52A U59C C61A C62U] — lower, ≤ 0.5
- GGUUCCUUGGCGUAAUGGUAACGCGUCUCCGUCCUAAGGAGAAGACUGCGGGUUCGAGUCCCGUACGGAACG [U2G C4U G6C C31G] — lower, ≤ 0.5
- GGUUCCUUGGCGUAAUGGUAACGCGUCUCCCUCCUAAGGAGAAGACUGGGGGUUCGAGUCCCGUACGGAACG [U2G C4U G6C C49G] — lower, ≤ 0.5
- GGUUCGGUGGGGUACUGAUAACGCGUCUCCCUCCUAAGGAGAAGACUGCGGGUUUGAGUCCCGUACGGAACG [U2G C4U U7G C11G A15C G18A C55U] — higher, 0.75
- GGUUCGGUGGGGUACUGAUAACGCGUCCCCCUCCUAAGGAGAAGACUGCGGGUUUGAGUCCCGUACGGAACG [U2G C4U U7G C11G A15C G18A U28C C55U] — lower, ≤ 0.5
- GGUUCGUUGGCGAAAUGGUAACGCGUCUCCCUCCUAAGGAAAAGCCUGAGGGUGGGAGUCCCGUACGGAACG [U2G C4U U13A G41A A45C C49A U54G C55G] — lower, ≤ 0.5
- GGUCAGUUGGCGUAAUGGUAACGCGUCUCCCUCCUUAGGAGAAGACUGCGGGUUCGAGUCCCGUACGGAACG [U2G C5A A36U] — lower, ≤ 0.5
- GGUCAGUUGGCGUAAUGGUAACGCGUCUCCCUCCUAAGGAGAUGACUGCGGGUUCGAGUCCCGUACGGAACG [U2G C5A A43U] — lower, 0.68
- GGUCAGUUGGCGUAAUGGUAACGCGUCUCCCUCCUAAGGAGAAGACUGCGGGUUCGAGUCCCGUACGGACCG [U2G C5A A70C] — lower, ≤ 0.5
- GGUCAGUUGGCGUAAUGGUAACGCGUCUCCCUCCUAAGGAGAAGACUGCGGGUUGGAGUCCCGUACGGAACG [U2G C5A C55G] — lower, 0.561
- GGUCAGUUGGCGUAAUGGUAACGCGUCUCCCUCCUAAGGAGAAGACUGCGGGUUGGAGUCCCGUCCGGAACG [U2G C5A C55G A65C] — lower, ≤ 0.5
- GGUCAGUUGGCAUAAUGGUAACGCGUCUCCCUCCUAAGGAGAAGACUGCGGGUUGGAGUCCCGUACGGAACG [U2G C5A G12A C55G] — lower, ≤ 0.5
- GGUCAGUUGGCGUAAUGGUAACACGUCCCCCUCCUAAGGAGAAGACUGCGGGUUCGAGCGCCGUACGGAACG [U2G C5A G23A U28C U59C C60G] — lower, ≤ 0.5
- GGUCAGUUGGCGUAAUGGAAACGCGUCUCCCUCCUAAGGAGAAGACUGCGGGUUCGAGUCCCGUACGGAACG [U2G C5A U19A] — lower, 0.552
- GGUCAGUUGGCGUAAUGGAAACGCGUCUCGCUCCUAAGGAGACGACUGCGGGUUCGAGUCCCGUACGGAACG [U2G C5A U19A C30G A43C] — lower, ≤ 0.5
- GGUCAGUUGGCGUAAUGGAAACGCGUCUCGCUCCUAAGGAGACGACUGCGGGUUCGAGUCCCGUACGGCACG [U2G C5A U19A C30G A43C A69C] — lower, 0.537
- GGUCAGUUGGCGUAAUGGAAACGCGUCUCGCUCCUAAGGAGAAGACUGCGGGUUUGAGUCCCGUACGCAACG [U2G C5A U19A C30G C55U G68C] — lower, ≤ 0.5
- GGUCGGUUGGCGUAAUGGUACCGCGUCUCCCUCCUAAGGAGAUGACUGCAGUUUCGAGUCCCGUACGGCACG [U2G C5G A21C A43U G50A G52U A69C] — lower, ≤ 0.5
- GGUCGGUUGGGGUAAUGGUAACGCGUCUCCCUCCUAAGGAGAAGACUGCGGGUUCCAGUCGCGUACGGAACG [U2G C5G C11G G56C C61G] — lower, ≤ 0.5
- GGUCUGUUGGCGUAAUGGUAACGCGUCUCCGUCCUAAGGAGAAGACUGCGGGUUCGAGUCCCGUACGGAACG [U2G C5U C31G] — lower, 0.583
- GGUCCGUUGGAGUCAUGGUAACGCGUCUCCCUCAUAAGGAGAAGACUGCGGGUUCGAGUCCCGUACGGAACG [U2G C11A A14C C34A] — lower, ≤ 0.5
